Values after ≈ are worked out from the molar mass of the structure shown.
Columns and labels:
[1] = Cmax in rat brain at 1.0 mg/kg, po; format: ADME, organism-based; design: dose 1 mg/kg, route oral
[2] = target: T1, Metabotropic glutamate receptor 5 (Homo sapiens, UniProt P41594); experiment: Antagonist activity at human mGluR5 expressed in CHO cells assessed as glutamate induced calcium mobilization
[3] = target: Metabotropic glutamate receptor 1 (Homo sapiens) (UniProt Q13255); experiment: Antagonist activity at mGluR1
[4] = Oral bioavailability in rat at 1.0 mg/kg; format: ADME, organism-based; settings: in vivo
Outline: (§1)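 Rat pharmacokinetics after a 1.0 mg/kg oral dose and a 0.5 mg/kg intravenous dose. Blood clearance, oral blood Cmax, brain:blood AUC ratio and oral bioavailability determined.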

[5] = Cmax in rat at 1.0 mg/kg, po; format: ADME, organism-based; design: dose 1 mg/kg, route oral; settings: in vivo; outline: as §1
[6] = target: Metabotropic glutamate receptor 5 (Mus musculus, UniProt Q3UVX5); experiment: Antagonist activity at mGluR5 in mouse astrocytes assessed as inhibition of L-quisqualate induced calcium release by FLIPR assay; format: functional, cell-based
Outline: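 Primary cortical astrocytes from CD1 mouse pups aged 1–3 days. Cultures re-plated after 5 days to remove neurons and grown at 37 °C to confluence (10–14 d), then plated for 2 days. Cells pre-incubated with antagonist concentration-response curves and challenged with the day's EC80 of L-quisqualate. Intracellular calcium monitored on FLIPR to give fpKi.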

Brain = experiment: fCmax in rat brain at 1.0 mg/kg, po; format: ADME, organism-based; design: dose 1 mg/kg, route oral; settings: in vivo
[7] = Clearance in rat at 1.0 mg/kg, po and 0.5 mg/kg, iv; format: ADME, organism-based; settings: in vivo; outline: as §1
[8] = Ratio of AUC in rat brain to plasma at 1.0 mg/kg, po and 0.5 mg/kg, iv; format: ADME, organism-based; settings: read-out: Ratio AUC; outline: as §1
[9] = Solubility of the compound; format: physicochemical
[10] = target: T1, Metabotropic glutamate receptor 5; experiment: Antagonist activity at human mGluR5 expressed in CHO cells assessed as […] calcium mobilization; format: functional, cell-based
Outline: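 CHO cells stably expressing apo-aequorin, with human mGluR5 expression induced by doxycycline. Calcium mobilisation read by aequorin luminescence. Eleven-point concentration-response curves run in the presence of an EC80 of glutamate. pIC50 is the average of at least two curves.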

[11] = Fraction unbound in rat brain; format: ADME, tissue-based
[12] = Lipophilicity, log D of the compound at pH 7.4; format: physicochemical; settings: buffer

T1 sequence (P41594 whole entry): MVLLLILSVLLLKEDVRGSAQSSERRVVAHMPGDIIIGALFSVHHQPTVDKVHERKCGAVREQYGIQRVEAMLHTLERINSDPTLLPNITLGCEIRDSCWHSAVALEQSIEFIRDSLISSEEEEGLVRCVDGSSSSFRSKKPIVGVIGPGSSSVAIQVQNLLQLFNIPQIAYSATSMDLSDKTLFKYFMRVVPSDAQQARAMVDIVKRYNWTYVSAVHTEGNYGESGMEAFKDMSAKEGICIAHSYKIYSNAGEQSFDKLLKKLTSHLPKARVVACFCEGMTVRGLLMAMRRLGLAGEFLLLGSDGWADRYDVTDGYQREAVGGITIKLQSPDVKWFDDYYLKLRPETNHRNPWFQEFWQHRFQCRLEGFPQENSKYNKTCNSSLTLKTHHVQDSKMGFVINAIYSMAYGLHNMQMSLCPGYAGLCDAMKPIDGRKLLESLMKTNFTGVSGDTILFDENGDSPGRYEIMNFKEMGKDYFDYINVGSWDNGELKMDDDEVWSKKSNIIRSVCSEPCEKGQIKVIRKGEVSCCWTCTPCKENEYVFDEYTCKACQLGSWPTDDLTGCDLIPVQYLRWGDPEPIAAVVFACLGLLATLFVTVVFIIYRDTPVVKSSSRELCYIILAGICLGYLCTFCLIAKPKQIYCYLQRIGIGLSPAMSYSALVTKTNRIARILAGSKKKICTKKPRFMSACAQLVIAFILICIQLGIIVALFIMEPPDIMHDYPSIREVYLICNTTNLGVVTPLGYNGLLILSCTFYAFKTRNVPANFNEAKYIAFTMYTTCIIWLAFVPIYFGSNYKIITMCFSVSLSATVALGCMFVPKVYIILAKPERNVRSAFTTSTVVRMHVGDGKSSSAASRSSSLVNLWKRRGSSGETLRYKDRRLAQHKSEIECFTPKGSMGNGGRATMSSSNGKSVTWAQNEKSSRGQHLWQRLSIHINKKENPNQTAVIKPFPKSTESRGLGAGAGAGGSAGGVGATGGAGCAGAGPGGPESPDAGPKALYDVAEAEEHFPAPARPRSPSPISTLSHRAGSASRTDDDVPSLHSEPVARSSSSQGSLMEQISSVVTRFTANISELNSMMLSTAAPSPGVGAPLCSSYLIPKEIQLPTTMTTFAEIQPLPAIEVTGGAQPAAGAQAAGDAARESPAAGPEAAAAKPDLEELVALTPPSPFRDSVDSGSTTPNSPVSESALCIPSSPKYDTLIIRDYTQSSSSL
Chain of Metabotropic glutamate receptor 1 (Homo sapiens) (Q13255 whole entry, looked up): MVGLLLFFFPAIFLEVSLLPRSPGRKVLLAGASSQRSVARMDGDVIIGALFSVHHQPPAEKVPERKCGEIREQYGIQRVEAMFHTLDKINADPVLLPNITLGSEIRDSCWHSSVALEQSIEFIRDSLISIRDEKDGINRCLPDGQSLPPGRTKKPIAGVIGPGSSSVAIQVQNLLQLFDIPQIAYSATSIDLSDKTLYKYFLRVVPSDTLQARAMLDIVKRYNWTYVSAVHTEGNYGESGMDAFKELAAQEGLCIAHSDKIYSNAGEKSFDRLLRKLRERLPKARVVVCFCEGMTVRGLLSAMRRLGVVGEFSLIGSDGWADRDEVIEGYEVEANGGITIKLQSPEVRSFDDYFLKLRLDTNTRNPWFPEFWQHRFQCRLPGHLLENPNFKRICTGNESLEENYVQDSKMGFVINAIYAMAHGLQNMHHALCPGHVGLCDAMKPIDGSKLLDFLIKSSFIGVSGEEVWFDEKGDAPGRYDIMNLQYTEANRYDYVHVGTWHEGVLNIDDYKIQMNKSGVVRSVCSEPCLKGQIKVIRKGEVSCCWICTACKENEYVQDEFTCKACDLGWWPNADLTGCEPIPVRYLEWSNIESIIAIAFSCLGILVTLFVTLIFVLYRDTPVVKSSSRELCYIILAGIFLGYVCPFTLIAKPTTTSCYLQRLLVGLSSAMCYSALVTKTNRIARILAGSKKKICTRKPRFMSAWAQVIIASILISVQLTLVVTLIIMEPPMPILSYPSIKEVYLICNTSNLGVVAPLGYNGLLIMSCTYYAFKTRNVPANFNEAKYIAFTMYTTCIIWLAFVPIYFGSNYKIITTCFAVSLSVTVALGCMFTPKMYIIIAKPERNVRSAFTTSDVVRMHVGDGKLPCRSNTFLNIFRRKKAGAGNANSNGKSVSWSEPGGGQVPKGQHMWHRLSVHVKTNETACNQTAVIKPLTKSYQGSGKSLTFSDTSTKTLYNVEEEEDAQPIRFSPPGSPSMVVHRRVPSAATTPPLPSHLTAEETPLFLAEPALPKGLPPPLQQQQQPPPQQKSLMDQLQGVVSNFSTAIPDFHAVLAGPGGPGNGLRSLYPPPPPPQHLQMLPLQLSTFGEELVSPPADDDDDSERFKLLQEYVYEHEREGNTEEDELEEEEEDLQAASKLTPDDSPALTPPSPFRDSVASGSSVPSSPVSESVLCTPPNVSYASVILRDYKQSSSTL
Chain of Metabotropic glutamate receptor 5 (Mus musculus, UniProt Q3UVX5) (Q3UVX5 whole entry): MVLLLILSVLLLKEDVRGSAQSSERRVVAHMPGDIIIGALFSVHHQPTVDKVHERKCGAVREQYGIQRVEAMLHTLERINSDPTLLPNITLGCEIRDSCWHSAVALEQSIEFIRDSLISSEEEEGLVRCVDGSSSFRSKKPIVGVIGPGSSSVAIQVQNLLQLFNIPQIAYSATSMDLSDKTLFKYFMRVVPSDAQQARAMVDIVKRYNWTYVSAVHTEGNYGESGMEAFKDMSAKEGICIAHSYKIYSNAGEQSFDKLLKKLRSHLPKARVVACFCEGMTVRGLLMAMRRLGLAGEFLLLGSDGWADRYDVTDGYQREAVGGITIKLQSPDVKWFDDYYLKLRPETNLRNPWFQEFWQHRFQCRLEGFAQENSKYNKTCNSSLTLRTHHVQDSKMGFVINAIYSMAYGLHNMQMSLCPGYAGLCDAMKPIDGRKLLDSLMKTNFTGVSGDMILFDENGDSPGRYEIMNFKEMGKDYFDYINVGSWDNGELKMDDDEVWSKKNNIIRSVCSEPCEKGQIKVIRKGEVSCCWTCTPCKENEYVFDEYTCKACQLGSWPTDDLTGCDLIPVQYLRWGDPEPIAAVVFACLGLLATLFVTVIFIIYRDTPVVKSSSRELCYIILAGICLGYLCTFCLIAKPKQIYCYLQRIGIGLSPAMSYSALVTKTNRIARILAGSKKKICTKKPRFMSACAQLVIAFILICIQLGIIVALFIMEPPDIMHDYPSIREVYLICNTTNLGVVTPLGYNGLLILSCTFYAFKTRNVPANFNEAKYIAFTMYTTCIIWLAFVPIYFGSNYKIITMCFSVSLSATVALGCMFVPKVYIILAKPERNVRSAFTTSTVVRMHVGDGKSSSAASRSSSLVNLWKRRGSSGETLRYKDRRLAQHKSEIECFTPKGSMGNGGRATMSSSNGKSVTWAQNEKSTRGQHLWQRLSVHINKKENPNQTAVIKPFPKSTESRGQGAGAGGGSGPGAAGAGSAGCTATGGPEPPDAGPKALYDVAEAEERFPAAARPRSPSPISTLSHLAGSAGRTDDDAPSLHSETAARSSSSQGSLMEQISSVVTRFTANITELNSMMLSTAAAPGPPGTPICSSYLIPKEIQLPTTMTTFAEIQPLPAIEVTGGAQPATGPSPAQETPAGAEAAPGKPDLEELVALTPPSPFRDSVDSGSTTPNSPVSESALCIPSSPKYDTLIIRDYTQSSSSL

Question: With `Cc1c([C@@H](C)OC(=O)Nc2ccccc2)sc2ncnn12` as the molecule, how does the Cmax [1] read?
Answer: 250 nM

Question: And the IC50 [2]?
Answer: 39.8 nM

Question: And the IC50 [3]?
Answer: 31600 nM

Question: What about the bioavailability [4] of the same molecule?
Answer: 28%

Question: What about the Cmax [5] of the same molecule?
Answer: 63 ng/mL

Question: And the IC50 [6]?
Answer: 31.6 nM

Question: What about the fCmax (Brain) of the same molecule?
Answer: 30 nM

Question: And the clearance [7]?
Answer: 48 mL/min/kg

Question: What about the Kp [8] of the same molecule?
Answer: 2

Question: And the solubility [9]?
Answer: 166 µg/mL (≈ 549 µM)

Question: Which IC50 [2] does the source give for `CC(OC(=O)Nc1ccccc1)c1cn2ncnc2s1` (stereo not given) here?
Answer: 10000 nM

Question: For `Cc1c(C(C)OC(=O)Nc2ccccc2)sc2nc(-c3ccc(F)cc3)nn12` (stereo not given), which IC50 [10] is on record?
Answer: 10 nM

Question: For `Cc1c(C(C)OC(=O)Nc2cccc(F)c2)sc2ncnn12` (stereo not given), which IC50 [10] is on record?
Answer: 50.1 nM

Question: And the fraction unbound [11]?
Answer: 0.017

Question: And the logD [12]?
Answer: 2.6

Question: Which IC50 [10] does the source give for `Cc1c(C(C)OC(=O)Nc2ccc(Cl)cc2)sc2ncnn12` (stereo not given) here?
Answer: 2510 nM

Question: Which IC50 [2] does the source give for `Cc1c(COC(=O)Nc2ccccc2)sc2ncnn12` here?
Answer: > 31600 nM

Question: With `Cc1c(C(C)OC(=O)Nc2ccccc2)sc2nncn12` (stereo not given) as the molecule, how does the IC50 [2] read?
Answer: 126 nM

Question: For `Cc1c(C(C)OC(=O)Nc2ccccc2)sc2nc(-c3cccs3)nn12` (stereo not given), which IC50 [10] is on record?
Answer: 7.94 nM

Question: And the fraction unbound [11]?
Answer: < 0.001

Question: And the logD [12]?
Answer: 3.7

Question: With `Cc1c([C@@H](C)OC(=O)Nc2cccc(F)c2)sc2nncn12` as the molecule, how does the IC50 [2] read?
Answer: 39.8 nM

Question: What about the IC50 [3] of the same molecule?
Answer: > 50100 nM

Question: What about the bioavailability [4] of the same molecule?
Answer: 100%

Question: What about the Cmax [5] of the same molecule?
Answer: 210 ng/mL

Question: And the IC50 [6]?
Answer: 31.6 nM

Question: What about the clearance [7] of the same molecule?
Answer: 33 mL/min/kg

Question: What about the Kp [8] of the same molecule?
Answer: 0.2

Question: And the solubility [9]?
Answer: 31 µg/mL (≈ 96.8 µM)

Question: With `Cc1c([C@H](C)OC(=O)Nc2ccccc2)sc2ncnn12` as the molecule, how does the IC50 [2] read?
Answer: > 10000 nM

Question: What does the source list for `Cc1c(C(C)OC(=O)Nc2cccnc2)sc2ncnn12` (stereo not given)?
Answer: IC50 [2]: 316 nM; fraction unbound [11]: 0.28; logD [12]: 1

Question: With `Cc1c(C(C)OC(=O)Nc2ccccc2)sc2nc(C3CC3)nn12` (stereo not given) as the molecule, how does the IC50 [10] read?
Answer: 12.6 nM

Question: Which IC50 [10] does the source give for `Cc1c(C(C)OC(=O)Nc2ccccc2Cl)sc2ncnn12` (stereo not given) here?
Answer: 501 nM

Question: Which IC50 [2] does the source give for `Cc1c(C(C)OC(=O)Nc2ccccc2)sc2ncnn12` (stereo not given) here?
Answer: > 31600 nM

Question: For `Cc1c(C(C)OC(=O)N(C)c2ccccc2)sc2ncnn12` (stereo not given), which IC50 [2] is on record?
Answer: > 31600 nM

Question: For `Cc1c(C(C)OC(=O)Nc2ccccc2)sc2nc(Cl)nn12` (stereo not given), which IC50 [10] is on record?
Answer: 10 nM

Question: Which IC50 [2] does the source give for `O=C(Nc1ccccc1)OCc1cn2ncnc2s1` here?
Answer: > 31600 nM

Question: For `Cc1c(C(C)OC(=O)NC2CCCCC2)sc2ncnn12` (stereo not given), which IC50 [10] is on record?
Answer: 3160 nM

Question: Which IC50 [10] does the source give for `Cc1c(C(C)OC(=O)Nc2cccc(Cl)c2)sc2ncnn12` (stereo not given) here?
Answer: 39.8 nM

Question: And the fraction unbound [11]?
Answer: 0.009

Question: What about the logD [12] of the same molecule?
Answer: 2.9

Question: For `Cc1c(C(C)OC(=O)Nc2ccccc2)sc2nc(C(F)(F)F)nn12` (stereo not given), which IC50 [10] is on record?
Answer: 39.8 nM

Question: What does the source list for `Cc1c(C(C)OC(=O)Nc2ccccc2)sc2nccn12` (stereo not given)?
Answer: IC50 [2]: 12.6 nM; fraction unbound [11]: 0.003; logD [12]: 2.4

Question: For `Cc1c(C(C)OC(=O)Nc2cccc(F)c2)sc2nncn12` (stereo not given), which IC50 [2] is on record?
Answer: 63.1 nM

Question: And the fraction unbound [11]?
Answer: 0.068

Question: And the logD [12]?
Answer: 2
